Measured values: paper PMC6287896 (Anti-Cancer Drugs, 2018)

Key:
Plasma stability = type: in vitro ADME; details: over 2 h
Outline: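 Human plasma was spiked with test compound and incubated separately at 25 and 37°C. Drug levels were measured over 120 min.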

[1] = Plasma pharmacokinetics and bioavailability after intravenous and oral dosing; type: in vivo; details: mouse, other: oral gavage and intravenous bolus
Outline: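 Mice were dosed by intravenous bolus or oral gavage, with plasma sampled over 24 h and one sacrifice per time point. Plasma was protein-precipitated with acetonitrile/methanol, evaporated and reconstituted in 0.1% acetic acid. Quantitation was by C18 UHPLC–tandem MS with heated ESI and positive-mode SRM (240.100→110.054), against spiked mouse plasma calibrants. Half-life was taken from concentration–time profiles.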

[2] = test system: DU-145 prostate carcinoma cells; assay: DU-145 xenografts in athymic nude mice; type: in vivo, mouse; details: 30 days
Tissue levels = type: in vivo; details: mouse heart, liver, kidney, brain; up to 24 h; i.v. and oral
Outline: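 After intravenous or oral dosing, liver, kidney, heart and brain were collected at sacrifice. Tissue was homogenised in ice-cold 0.1% acetic acid (10 ml/g) and centrifuged. Acetonitrile/methanol was added to the supernatant, followed by vortexing, centrifugation, evaporation and reconstitution in 0.1% acetic acid. Samples were quantified by LC–MS/MS (SRM 240.100→110.054) against spiked blank-tissue calibrants.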

DU-145 cells = assay: WST-1 assay for cell viability and cytotoxicity; type: cell-based, human; details: 23.4 mmol/l, 4 day incubation, read up to 8 h, P≤0.01
PC-3 cells = assay: WST-1 assay for cell viability and cytotoxicity; type: cell-based, human; details: 23.4 mmol/l, 4 day incubation, read up to 8 h, P≤0.01
[3] = Dose-response: serum markers of organ function; type: in vivo, mouse
Outline: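 Mice were dosed intravenously with vehicle or 50, 100 or 200 mg/kg test compound (six per group). They were euthanised by CO2 with cervical dislocation at 6 or 18 h, and blood and tissue were collected. Serum AST, GGT, CRP and troponin I were measured by colorimetric assays to assess liver, kidney and heart function. Tissues were examined for gross pathology.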

[4] = Acute toxicity, oral up and down procedure; type: in vivo, mouse; details: 2000 mg/kg, monitored 48 h, repeated twice on other animals
[5] = intravenous 50, 100 or 200 mg/kg, 6 or 18 h

C[C@@H]1C[C@@H](n2cnc(C(N)=O)c2N)[C@H](O)[C@H]1O [ICA-1s, 5-amino-1-((1R,2S,3S,4R)-2,3-dihydroxy-4-methylcyclopentyl)-1H-imidazole-4-carboxamide]
stability in human plasma (Plasma stability; 25°C (ambient)): stable | stability in human plasma (Plasma stability; 37°C): stable | half-life [1]: 5.7 h | average tumor size of treated xenografts ([2]; 100 mg/kg subcutaneous daily, untreated 156.4 mm^2): 76.8 mm^2 | tumor growth rate relative to untreated tumors ([2]; DU-145 xenografts, treated vs untreated): almost half the rate | accumulation in major organs (tissue levels) (Tissue levels): did not appear to indicate accumulation | in-vitro cytotoxicity (WST-1, absorbance at 450 nm) (DU-145 cells): significant cytotoxicity | in-vitro cytotoxicity (WST-1, absorbance at 450 nm) (PC-3 cells): significant cytotoxicity | serum CRP versus control ([3]; intravenous 200 mg/kg, 6 h after treatment, P=0.033): significant rise | serum AST versus control [3, 5]: no significant difference | serum GGT versus control [3, 5]: no significant difference | serum troponin I versus control [3, 5]: no significant difference | serum CRP versus control, all other readings ([3]; intravenous 50, 100 or 200 mg/kg, 6 or 18 h, other than 200 mg/kg at 6 h): no significant difference | acute toxicity outcome at highest dose of the UDP [4]: survived with no observable adverse reaction
